Test results reported in ChEMBL document CHEMBL1275561, “In vitro activities of doripenem, a new broad-spectrum carbapenem, against recently collected clinical anaerobic isolates, with emphasis on the Bacteroides fragilis group” (2008).
“And” between values parts separate entries of the source, which are not always exact repeats. Equal entries are not always repeated.

What was measured:
Type in all cases: functional
[Clostridium] innocuum [1] = Antimicrobial activity against Clostridium innocuum by agar dilution method
Bacteroides nordii [2] = assay: Antimicrobial activity against Bacteroides nordii by agar dilution method
Outline: (§1)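 CLSI agar dilution on enriched brucella agar (5% lysed defibrinated sheep blood, 1 μg/ml vitamin K1), with drug plates made on the test day. Log-phase cells were adjusted to 0.5 McFarland, and about 10^5 CFU/spot was delivered by Steers replicator. Plates were incubated anaerobically at 37°C for 48 h. MIC was the lowest concentration giving a marked growth change versus the control plate. Controls were B. fragilis ATCC 25285 and B. thetaiotaomicron ATCC 29741.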

Parabacteroides merdae [3] = assay: Antimicrobial activity against Bacteroides merdae by agar dilution method; outline: as §1
Cutibacterium acnes [4] = assay: Antimicrobial activity against Propionibacterium acnes assessed as resistant isolates by agar dilution method
Outline: (§2)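 Agar dilution following CLSI on brucella agar with 5% lysed defibrinated sheep blood and 1 μg/ml vitamin K1, plates made on test day. Log-phase cells at 0.5 McFarland, about 10^5 CFU/spot by Steers replicator, 48 h anaerobic at 37°C. MIC read as the lowest concentration causing a marked growth change versus control. Resistance counted by CLSI anaerobe breakpoints. Eubacterium lentum ATCC 43055 served as control.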

[5] = tested on: Bacteroides thetaiotaomicron; assay: Antimicrobial activity against Bacteroides thetaiotaomicron assessed as resistant isolates by agar dilution method
Outline: (§3)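 CLSI agar dilution on enriched brucella agar (5% lysed defibrinated sheep blood, 1 μg/ml vitamin K1), plates made on test day. Log-phase inocula adjusted to 0.5 McFarland; about 10^5 CFU/spot by Steers replicator. Incubated anaerobically at 37°C for 48 h. MIC was the lowest concentration giving a marked change in growth versus the drug-free control plate. Resistance rates used CLSI anaerobe breakpoints. Controls were B. fragilis ATCC 25285 and B. thetaiotaomicron ATCC 29741.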

[Clostridium] innocuum [6] = Antimicrobial activity against Clostridium innocuum assessed as resistant isolates by agar dilution method; conditions: pooled result: one value given for 4 cell lines, strains, targets or settings
Clostridium subterminale = assay: Antimicrobial activity against Clostridium subterminale by agar dilution method
[7] = tested on: Parabacteroides distasonis; assay: Antimicrobial activity against Bacteroides distasonis assessed as resistant isolates by agar dilution method; outline: as §3
Parabacteroides merdae [8] = assay: Antimicrobial activity against Bacteroides merdae assessed as resistant isolates by agar dilution method; outline: as §3
[9] = tested on: Peptoniphilus asaccharolyticus; assay: Antimicrobial activity against Peptoniphilus asaccharolyticus by agar dilution method
Outline: (§4)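 Gram-positive anaerobes were tested by CLSI agar dilution on brucella agar enriched with 5% lysed defibrinated sheep blood and 1 μg/ml vitamin K1. Inoculum was log-phase growth at 0.5 McFarland, about 10^5 CFU/spot by replicator. Incubation was anaerobic, 37°C, 48 h. MIC was the lowest concentration with a marked growth change versus the drug-free plate. Eubacterium lentum ATCC 43055 was the control, and tests were repeated if it fell outside the CLSI range.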

Clostridioides difficile [10] = assay: Antimicrobial activity against Clostridium difficile by agar dilution method
Bacteroides ovatus [11] = assay: Antimicrobial activity against Bacteroides ovatus by agar dilution method; outline: as §1
Anaerococcus prevotii [12] = assay: Antimicrobial activity against Anaerococcus prevotii by agar dilution method; outline: as §4
Bacteroides nordii [13] = assay: Antimicrobial activity against Bacteroides nordii assessed as resistant isolates by agar dilution method; outline: as §3
Cutibacterium acnes [14] = assay: Antimicrobial activity against Propionibacterium acnes by agar dilution method
Outline: (§5)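 Log-phase isolates were adjusted to 0.5 McFarland, and about 10^5 CFU/spot was delivered by Steers replicator. Plates were incubated anaerobically at 37°C for 48 h. MIC was the lowest concentration giving a marked growth change versus the control plate. Eubacterium lentum ATCC 43055 was the QC strain, with repeats when out of range.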

Bacteroides caccae [15] = assay: Antimicrobial activity against Bacteroides caccae assessed as resistant isolates by agar dilution method; outline: as §3
Clostridium perfringens = assay: Antimicrobial activity against Clostridium perfringens by agar dilution method
Finegoldia magna [16] = assay: Antimicrobial activity against Finegoldia magna assessed as resistant isolates by agar dilution method; outline: as §2
Bacteroides eggerthii [17] = assay: Antimicrobial activity against Bacteroides eggerthii assessed as resistant isolates by agar dilution method; outline: as §3
Propionibacterium [18] = assay: Antimicrobial activity against Propionibacterium sp. by agar dilution method; outline: as §5
Phocaeicola vulgatus [19] = assay: Antimicrobial activity against Bacteroides vulgatus assessed as resistant isolates by agar dilution method; outline: as §3
Propionibacterium [20] = assay: Antimicrobial activity against Propionibacterium sp. assessed as resistant isolates by agar dilution method; outline: as §2
Bacteroides fragilis [21] = assay: Antimicrobial activity against Bacteroides fragilis by agar dilution method; outline: as §1
Bacteroides uniformis [22] = assay: Antimicrobial activity against Bacteroides uniformis by agar dilution method; outline: as §1
[23] = tested on: Parabacteroides distasonis; assay: Antimicrobial activity against Bacteroides distasonis by agar dilution method; outline: as §1
Bacteroides uniformis [24] = assay: Antimicrobial activity against Bacteroides uniformis assessed as resistant isolates by agar dilution method; outline: as §3
Bacteroides fragilis [25] = assay: Antimicrobial activity against Bacteroides fragilis assessed as resistant isolates by agar dilution method; outline: as §3
Peptostreptococcus sp. [26] = assay: Antimicrobial activity against Peptostreptococcus sp. by agar dilution method; outline: as §5
[27] = tested on: Clostridium paraputrificum; assay: Antimicrobial activity against Clostridium paraputrificum by agar dilution method
[28] = tested on: Bacteroides thetaiotaomicron; assay: Antimicrobial activity against Bacteroides thetaiotaomicron by agar dilution method; outline: as §1
Bacteroides ovatus [29] = assay: Antimicrobial activity against Bacteroides ovatus assessed as resistant isolates by agar dilution method; outline: as §3
Bacteroides caccae [30] = assay: Antimicrobial activity against Bacteroides caccae by agar dilution method; outline: as §1
[31] = tested on: Peptoniphilus asaccharolyticus; assay: Antimicrobial activity against Peptoniphilus asaccharolyticus assessed as resistant isolates by agar dilution method; conditions: pooled result: one value given for 4 cell lines, strains, targets or settings; outline: as §2
Bacteroides eggerthii [32] = assay: Antimicrobial activity against Bacteroides eggerthii by agar dilution method; outline: as §1
Clostridium tertium = assay: Antimicrobial activity against Clostridium tertium by agar dilution method
Parvimonas micra [33] = assay: Antimicrobial activity against Micromonas micros by agar dilution method; outline: as §4
Finegoldia magna [34] = assay: Antimicrobial activity against Finegoldia magna by agar dilution method; outline: as §4
Phocaeicola vulgatus [35] = assay: Antimicrobial activity against Bacteroides vulgatus by agar dilution method; outline: as §1
Clostridioides difficile [36] = assay: Antimicrobial activity against Clostridium difficile by agar dilution method in presence of beta-lactamase inhibitor Tazobactam; outline: as §4
Parvimonas micra [37] = assay: Antimicrobial activity against Micromonas micros by agar dilution method in presence of beta-lactamase inhibitor Tazobactam; outline: as §4
Finegoldia magna [38] = assay: Antimicrobial activity against Finegoldia magna by agar dilution method in presence of beta-lactamase inhibitor Tazobactam; outline: as §4
[39] = tested on: Peptoniphilus asaccharolyticus; assay: Antimicrobial activity against Peptoniphilus asaccharolyticus by agar dilution method in presence of beta-lactamase inhibitor Tazobactam; outline: as §4
Propionibacterium [40] = assay: Antimicrobial activity against Propionibacterium sp. by agar dilution method in presence of beta-lactamase inhibitor Tazobactam; outline: as §5
Peptostreptococcus sp. [41] = assay: Antimicrobial activity against Peptostreptococcus sp. by agar dilution method in presence of beta-lactamase inhibitor Tazobactam; outline: as §5
Cutibacterium acnes [42] = assay: Antimicrobial activity against Propionibacterium acnes by agar dilution method in presence of beta-lactamase inhibitor Tazobactam; outline: as §5
Anaerococcus prevotii [43] = assay: Antimicrobial activity against Anaerococcus prevotii by agar dilution method in presence of beta-lactamase inhibitor Tazobactam; outline: as §4

C[C@@H](O)[C@H]1C(=O)N2C(C(=O)O)=C(S[C@@H]3CN[C@H](C(=O)N(C)C)C3)[C@H](C)[C@H]12 [MEROPENEM]
0%: Activity (Cutibacterium acnes [4]) | Activity [5] | Activity ([Clostridium] innocuum [6]) | Activity [7] | Activity (Parabacteroides merdae [8]) | Activity (Bacteroides nordii [13]) | Activity (Bacteroides caccae [15]) | Activity (Finegoldia magna [16]) | Activity (Bacteroides eggerthii [17]) | Activity (Phocaeicola vulgatus [19]) | Activity (Propionibacterium [20]) | Activity (Bacteroides uniformis [24]) | Activity (Bacteroides ovatus [29]) | Activity [31]
0.06 µg/mL: MIC (Cutibacterium acnes [14]) | MIC50 (Cutibacterium acnes [14]) | MIC90 (Cutibacterium acnes [14]) | MIC (Clostridium perfringens) | MIC50 (Clostridium perfringens) | MIC (Propionibacterium [18]) | MIC50 (Propionibacterium [18])
2 µg/mL: MIC50 ([Clostridium] innocuum [1]) | MIC90 ([Clostridium] innocuum [1]) | MIC50 (Clostridium subterminale) | MIC90 (Clostridium subterminale) | MIC90 (Bacteroides ovatus [11]) | MIC90 [23] | MIC50 [27] | MIC90 [27] | MIC90 [28] | MIC90 (Bacteroides caccae [30]) | MIC50 (Clostridium tertium) | MIC90 (Clostridium tertium) | MIC90 (Phocaeicola vulgatus [35])
1 µg/mL: MIC90 (Bacteroides nordii [2]) | MIC90 (Parabacteroides merdae [3]) | MIC (Clostridioides difficile [10]) | MIC90 (Bacteroides fragilis [21]) | MIC50 [23] | MIC90 (Bacteroides eggerthii [32])
0.125 µg/mL: MIC50 [9] | MIC50 (Anaerococcus prevotii [12]) | MIC90 (Clostridium perfringens) | MIC50 (Peptostreptococcus sp. [26]) | MIC50 (Parvimonas micra [33]) | MIC50 (Finegoldia magna [34]) | MIC90 (Finegoldia magna [34])
0.5 µg/mL: MIC90 [9] | MIC50 (Bacteroides ovatus [11]) | MIC90 (Anaerococcus prevotii [12]) | MIC90 (Bacteroides uniformis [22]) | MIC90 (Peptostreptococcus sp. [26]) | MIC50 [28] | MIC90 (Parvimonas micra [33]) | MIC50 (Phocaeicola vulgatus [35])
0.25 µg/mL: MIC50 (Bacteroides nordii [2]) | MIC50 (Parabacteroides merdae [3]) | MIC90 (Propionibacterium [18]) | MIC50 (Bacteroides fragilis [21]) | MIC50 (Bacteroides uniformis [22]) | MIC50 (Bacteroides caccae [30]) | MIC50 (Bacteroides eggerthii [32])
1.5%: Activity (Bacteroides fragilis [25])

CCN1CCN(C(=O)N[C@@H](C(=O)N[C@@H]2C(=O)N3[C@@H]2SC(C)(C)[C@@H]3C(=O)O)c2ccccc2)C(=O)C1=O [PIPERACILLIN]
5.6%: Activity ([Clostridium] innocuum [6])
0.5 µg/mL: MIC (Parvimonas micra [37]) | MIC (Parvimonas micra [37]; Parvimonas micra, read-out: MIC) | MIC (Finegoldia magna [38]) | MIC (Finegoldia magna [38]; Finegoldia magna, read-out: MIC) | MIC [39] | MIC ([39]; Peptoniphilus asaccharolyticus, read-out: MIC) | MIC (Peptostreptococcus sp. [41]) | MIC (Peptostreptococcus sp. [41]; Peptostreptococcus sp., read-out: MIC) | MIC (Anaerococcus prevotii [43]) | MIC (Anaerococcus prevotii [43]; Anaerococcus prevotii, read-out: MIC)
0%: Activity (Cutibacterium acnes [4]) | Activity [7] | Activity (Parabacteroides merdae [8]) | Activity (Bacteroides nordii [13]) | Activity (Bacteroides caccae [15]) | Activity (Finegoldia magna [16]) | Activity (Bacteroides eggerthii [17]) | Activity (Phocaeicola vulgatus [19]) | Activity (Propionibacterium [20]) | Activity (Bacteroides uniformis [24]) | Activity (Bacteroides ovatus [29]) | Activity [31]
2 µg/mL: MIC (Clostridioides difficile [36])
1%: Activity (Bacteroides fragilis [25])
1.3%: Activity [5]
0.25 µg/mL: MIC (Propionibacterium [40]; Propionibacterium, read-out: MIC) | MIC (Cutibacterium acnes [42]; Cutibacterium acnes, read-out: MIC)
0.25 µg/mL and 0.5 µg/mL: MIC (Propionibacterium [40]) | MIC (Cutibacterium acnes [42])
